Rows were chosen to be rich in hits. Some 1.5% of all compounds tested hit in one or more screens of this group.
SIAE inh: human SIAE inhibitors, primary screen, biochemical, fluorescence polarization, FP-Rh probe, 1536-well HTS. inhibition, % at 9.66 µM. actives 0.69% (n = 370,000). Sialate O-acetylesterase (Homo sapiens), Q9HAT2. SIAE FP-Rh probe binding;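 active = inhibition above a cutoff: mean of compounds within the control limits plus 3 SD of those, cut at about 17% in these data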;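 note: 0% = plate median of compound wells and 100% = probe without SIAE protein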
TCR CD3 inh: inhibitors of human TCR-CD3 interaction, primary screen, biochemical, fluorescence, TAMRA-labeled TCR probe; T-cell receptor (TCR); inhibition, % at 9.4 µM; actives 0.37% (n = 360,000); AID 651800, 2012; in the data active = inhibition above about 19%;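 note: recombinant mutant TCR 2C K166C tagged with TAMRA read by polarization; 0% = receptor in buffer alone and 100% = receptor with positive control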
DAGLB inh: DAGLB lipase inhibitors, primary screen, biochemical, fluorescence, HTS; Diacylglycerol lipase-beta (Homo sapiens), Q8NCG7; HEK293T DAGLB membrane lysate, EnzChek fluorogenic substrate; inhibition, % at 5.17 µM; actives 0.059% (n = 340,000); in the data active = inhibition above about 34%;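 note: 0% = enzyme with vehicle and 100% = wells lacking enzyme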
HTRA1 inhibitor: HTRA1 serine protease inhibitors, primary screen, biochemical, fluorescence polarization, HTS; Q92743; recombinant HTRA1, FP-rhodamine activity-based probe; inhibition, % at 5.96 µM; actives 0.5% (n = 340,000); in the data active = inhibition above about 36%;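 note: 0% = enzyme with DMSO and 100% = wells lacking enzyme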
Target sequence (Q92743 whole entry, looked up): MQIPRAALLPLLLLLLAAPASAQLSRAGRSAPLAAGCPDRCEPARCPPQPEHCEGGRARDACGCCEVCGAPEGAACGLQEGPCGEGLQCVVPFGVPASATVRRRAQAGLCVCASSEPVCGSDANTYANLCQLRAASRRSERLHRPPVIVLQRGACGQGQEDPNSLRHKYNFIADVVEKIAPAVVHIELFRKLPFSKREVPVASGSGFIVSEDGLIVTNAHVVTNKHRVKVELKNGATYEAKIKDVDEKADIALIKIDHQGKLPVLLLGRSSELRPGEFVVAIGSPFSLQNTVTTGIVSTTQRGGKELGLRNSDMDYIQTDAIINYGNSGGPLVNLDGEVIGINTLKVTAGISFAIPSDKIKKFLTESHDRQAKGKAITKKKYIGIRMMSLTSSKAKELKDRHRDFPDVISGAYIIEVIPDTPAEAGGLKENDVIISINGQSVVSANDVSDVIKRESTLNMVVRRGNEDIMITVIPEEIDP
mABHD4 FP: ABHD4 inhibitors, primary screen, biochemical, fluorescence polarization, mouse; (Lyso)-N-acylphosphatidylethanolamine lipase (Mus musculus), Q8VD66; purified mABHD4, FP-Rh probe fluorescence polarization; inhibition, % at 8.92 µM; actives 0.54% (n = 370,000); AID 720543, 2013;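 active = inhibition exceeding the mean over every tested compound plus 3 SD, cut at about 30% in these data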;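 note: 0% = plate median of compound wells and 100% = S159A mutant with DMSO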
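Material: mouse ABHD4 enzyme, wild type; Benchmarks: S159A mutant high control, sample median low control; Buffer or medium: HEPES pH 7.0, NaCl, Pluronic buffer; Signal: fluorescence polarization; Read-out: percent inhibition of probe binding, normalized to plate controls; Timing: pre-incubation 45 min, probe exposure 60 min, at 25 °C; Dosing: 8.92 µM, single dose.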
HTRA1 inh conf: HTRA1 protease inhibitors, retest, confirmation, biochemical, fluorescence polarization; shares compounds with HTRA1 inhibitor; recombinant HTRA1, FP-rhodamine activity-based probe; inhibition, % at 5.96 µM; actives 66% (n = 1,600); AID 540248, 2011;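 active = mean inhibition over three repeats above a set limit taken from the earlier primary screen, cut at about 37% in these data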;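 note: 0% = HTRA1 with DMSO and 100% = wells lacking HTRA1; inhibitors block probe binding so polarization drops and inhibition rises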
* hit, by the source's call; nt = no result given.

SMILES	SIAE inh	TCR CD3 inh	DAGLB inh	HTRA1 inhibitor	mABHD4 FP	HTRA1 inh conf
CC[C@H](C)/C=C/C1=CC2=C(Cl)C(=O)[C@@]3(C)OC(=O)C(C(=O)[C@H](C)[C@@H](C)O)=C3C2=CO1	nt	nt	31	54*	nt	68*
COc1ccc2sc(-c3ccc(N(C)C)cc3)c(C#Cc3cncn3C)c2c1	12	-3	4	48*	18	24
CCN(C(=O)c1c([N+](=O)[O-])cnn1C)c1ccccc1	0	3	-3	37*	-3	32
c1ccc2[nH]c(COCc3nc4ccccc4[nH]3)nc2c1	5	nt	nt	nt	0	nt
COc1ccc2sc(-c3ccc(N(C)C)cc3)c(C#CCCO)c2c1	3	0	-1	37*	19	25
C[C@H]1COc2cc(Br)ccc2S(=O)(=O)N1Cc1cn(Cc2ccc(F)cc2)nn1	2	nt	nt	nt	2	nt
COc1cc(C2Nc3cccc4cccc(c34)N2)ccc1OC(C)=O	nt	nt	3	11	nt	nt
NNC(=O)c1oc2nc(-c3ccccc3)cc(-c3ccccc3)c2c1N	7	15	1	47*	16	13
COc1ccccc1N1CCN(Cc2ccc(O)c3ncccc23)CC1	5	-1	7	45*	6	53*
Cc1ccc2[nH]c3ccccc3c(=O)c2c1	-2	-8	-1	-2	9	nt
CCCCCCCCC/C(=N\O)c1ccccn1	-6	2	-1	66*	-5	66*
Cc1ccc(S(=O)(=O)Cc2ccc(C(=O)N3CCN(c4cccc(C)c4C)CC3)o2)cc1	1	-5	-3	-17	-8	nt
CCCCNC(=O)C1(C(=O)c2ccc(OC)cc2)CC(c2ccccn2)=NO1 (configuration not stated)	5	nt	nt	nt	-2	nt
OC(c1ccccc1)(c1ccccc1)C1CCN(CCCOc2ccc(-c3cncnc3)cc2)CC1	3	2	nt	nt	3	nt
Cc1[nH]c2ccccc2c1CC(=O)Nc1ccc(Nc2cccnc2)c(-c2cc(F)cc(F)c2)c1	17	6	nt	nt	13	nt
Cc1ccc(Nc2c(-c3ccccn3)nc3cc(C)ccn23)cc1	8	4	6	44*	10	61*
COC(=O)Cc1csc(Nc2ccc(Cl)cc2)n1	14	-1	1	0	-3	nt
COC(=O)[C@]12C[C@H](CC(=O)NCc3ccccc3)C(=O)N(Cc3ccc4c(c3)OCO4)C1=C[C@H](COCc1ccccc1)O[C@@H]2C	4	1	nt	nt	2	nt
CC(C)C[C@@H](NC(=O)OC(C)(C)C)C(=O)N1O[C@]23C=C[C@]14C[C@@H](O)CC[C@]4(C)C2CC[C@]1(C)[C@@H]([C@H](C)/C=C/[C@H](C)C(C)C)CC[C@H]13 (some centres not stated)	0	-2	nt	nt	1	nt
O=c1[nH]c2ccc(Cl)cc2c(-c2ccccc2)c1SC(=S)N1CCOCC1	-9	7	12	42*	6	-26
CC(C)n1cnc2c(NCc3ccccc3)cc(N[C@H](C)CO)cc21	nt	nt	-4	45*	nt	33
O=C(NCC1CCN(C(=O)C(=O)c2cccs2)CC1)c1ccc2ccccc2c1	-5	7	nt	nt	6	nt
Cc1ccc(C(=O)Nc2cccc(C(F)(F)F)c2)cc1NC(=O)c1c[nH]c2cc(C(F)(F)F)ccc2c1=O	-7	0	-1	6	10	nt
CN1CCc2cccc3c2[C@@H]1Cc1ccc(O)c(O)c1-3	nt	nt	2	49*	nt	53*
O=C(Nc1ccc(F)cc1)OCc1cn(Cc2cc(F)ccc2F)nn1	-4	nt	nt	nt	-4	nt
SMILES	SIAE inh	TCR CD3 inh	DAGLB inh	HTRA1 inhibitor	mABHD4 FP	HTRA1 inh conf
c1ccc(-c2nnc(-c3ccccn3)nc2NC2CCCCC2)cc1	-1	0	8	65*	5	80*
O=C1C(Nc2ccccc2)=C/C(=N/S(=O)(=O)c2cccs2)c2ccccc21	nt	nt	28	63*	nt	62*
c1ccc(N2CCN(Cc3ccnc4ccccc34)CC2)cc1	13	1	-7	14	4	nt
COc1ccc(-c2oc3cc(O)c(OC)c(O)c3c(=O)c2OC)cc1	13	5	-2	-2	-8	nt
CCOC(=O)c1c(-c2ccccc2)oc2cc(CN(C)C)c(O)c(CN(C)C)c12	3	-1	2	44*	14	51*
COC(=O)[C@H](C)NC(=O)Nc1ccccc1F	-1	-5	0	-9	-3	nt
O=C(CCN1C(=O)/C(=C\c2ccccc2)SC1=S)NNC(=O)c1cccnc1	-2	2	1	6	-10	nt
COC(=O)[C@@]12CCCCC=C1N(CCc1ccc(Cl)cc1)C(=O)[C@H]2CC(=O)NCc1cccc2ccccc12	-7	nt	nt	nt	-5	nt
Cc1ccccc1C1C(C#N)=C2N=C(N)c3c(sc4c3CCCCC4)N2C2=C1C(=O)CCC2 (configuration not stated)	nt	nt	3	50*	nt	27
Cc1ccc(Cc2c(-c3cccc(Br)c3)nc3c4ccccc4ccn23)cc1	-7	4	nt	nt	-12	nt
Cc1cc(C)c(O)c(CN(C)Cc2cc(Cl)cc(Cl)c2O)c1	9	-10	7	62*	5	55*
Oc1ccc(CN2CCCc3ccccc32)c2cccnc12	nt	nt	7	39*	nt	35
COC(=O)[C@@]12CCCCC3=C1N(CCC3)C(=O)[C@H]2CC(=O)NCC1CCCCC1	-2	nt	nt	nt	2	nt
Cc1cc(-c2csc(N)n2)c(C)n1CCC(C)C	7	5	10	53*	19	63*
CC(=O)c1cccc(NC(=O)C(C)OC(=O)CCN=C2NS(=O)(=O)c3ccccc32)c1 (configuration not stated)	-2	0	0	90*	6	4
Cc1ncc(CO)c(/C=N/NC(=O)c2cc(Br)ccc2O)c1O	3	19	4	34	10	nt
CN(C)c1ccc(C(CNC(=O)c2ccccc2F)c2c[nH]c3ccccc23)cc1 (configuration not stated)	0	-3	2	-5	2	nt
COc1cccc(NC(=S)N/N=C2\CC3CCC2(C)C3(C)C)c1 (configuration not stated)	10	-2	-6	-17	0	nt
Oc1c(Br)cc(Br)c2cccnc12	27*	-6	8	58*	28	59*
CCOc1cccc(CNn2cnnc2)c1OCc1ccccc1Cl	3	8	1	-2	-1	nt
Cc1ccc(Nc2c([N+](=O)[O-])ccc3c2=NC2(CCCCC2)N=3)cc1	17	-11	22	37*	15	75*
Oc1c(CNc2ccccc2)cc(COCc2ccccc2)c2cccnc12	19*	-4	-11	49*	8	15
CC(C)c1ccc(Nc2c([N+](=O)[O-])c(=O)n(C)c3ccccc23)cc1	-2	-6	3	-26	3	nt

Screening results: PubChem, The Scripps Research Institute Molecular Screening Center
